From PubChem BioAssay
The entries come from a sample that favours hits as a whole.
Hsp70 act – Hsp70 transcriptional activators, primary screen, cell-based, HeLa, Hsp70 promoter luciferase, luminescence, 10 µM; HeLa Hsp70 promoter luciferase reporter; scaled: vehicle 0, proteasome-inhibitor control 100%; AID 1203, 2008; activation, % at 10 µM; 0.04% of 200,000 active;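 active means activation above the mean across all tested compounds plus 3 SD, cutoff set per campaign, cut at about 5.5% in these data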;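 further: 100% = MG132 at 30 µM as the positive control and 0% = DMSO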
HSF1 inh – HSF1 inhibitors in luciferase reporter cells, primary screen, cell-based, NIH3T3, luminescence; NIH3T3-HGL HSE-luciferase, MG132-induced, luminescence 8 h; stronger effect = lower value; activity change, negative = inhibition, % at 7.5 µM (by protocol); 0.77% of 300,000 active; AID 2098, 2009;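 active means more than half of replicate wells show activity change below -50%, luminescence cut by over half; inconclusive means some wells, but at most half, below -50%; inactive means no replicate well below -50%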;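 further: luciferase reports HSF-1 transcriptional activity via heat shock element; 0% = median of DMSO wells and -100% = zero luminescence signal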
HSF1 activator – HSF-1 activators, primary screen, NIH3T3-HGL cells, MG132 stress, luminescence, single point. activation, % at 9 µM. AID 504408, 2011. 1.7% of 300,000 active. NIH3T3-HGL HSF-1 luciferase reporter, 8 h; 100% = twice DMSO control signal;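 active means mean replicate activation of at least 50% with a set share of replicates each reaching 50%; inconclusive means only one of those two conditions met; inactive means mean below 50% and too few replicates reaching it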;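 further: 0% = median of the neutral control wells and 100% = twice that signal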
Lmaj promast – Leishmania major promastigote growth inhibition, primary screen | Leishmania major promastigotes, resazurin fluorescence viability | inhibition, % at 10 µM | 9% of 200,000 active | AID 1063, 2008; in the data active means inhibition above about 50%;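 further: promastigotes grown with compound for 44 hours at 28 °C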
T cruzi repl – inhibitors of intracellular T. cruzi growth, primary screen, luminescence, NIH3T3 host cells | T. cruzi beta-gal in NIH3T3, 90 h | inhibition, % (no concentration beside the values) | 1.4% of 300,000 active | AID 1885, 2009;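 active means mean inhibition across valid replicates above about 55%, limit read from the data; inconclusive means mean below that limit but half or more replicates reach it; inactive means mean below it, under half of replicates reach it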;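 further: signal also drops with host cell toxicity which is not excluded here; 0% = plate median of DMSO wells and 100% = zero luminescence signal; higher percent means less beta-gal luminescence so fewer parasites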
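Incubation – ≥90 h infection period, 3 h prior cell attachment · System – NIH/3T3 fibroblasts plus reporter T. cruzi · Doses – compound pinned at 50 nL/well, DMSO · Read-out basis – percent inhibition of parasite-derived β-gal signal · Signal – luminescent β-galactosidase signal after 60 min lysis · Also added – 5000 T. cruzi trypomastigotes/well · Medium – Low-serum DMEM with 2% FBS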
* = called active by the depositor; ? = inconclusive; . = no result given.

SMILES | Hsp70 act | HSF1 inh | HSF1 activator | Lmaj promast | T cruzi repl
O=c1c2cc(O)c(O)cc2oc2cc(O)c(C3OC(CO)C(O)C(O)C3O)c(O)c12 (centres undefined) | . | -1.0 | -0.1 | . | -19.6
COc1ccc(CNC2CCSc3ccccc32)cc1OC (centres undefined) | . | 26.8 | 62.7* | . | 3.3
COCC1CCN(Cc2cn[nH]c2-c2ccc(OC)c(F)c2)C1 (centres undefined) | . | -3.3 | -1.5 | . | 13.6
COc1ccc(C(Sc2ccccc2)c2ccccc2)cc1OC (centres undefined) | . | 8.0 | 27.9 | . | -0.2
Cc1cc(C)c(NC(=O)/C(=C/c2ccccc2)c2ccccc2)c(C)c1 | -0.6 | 5.2 | 7.0 | 98.0* | 2.4
COc1ccc(C2=NN(CC(=O)Nc3cc(C)ccc3C)C(=O)CC2)cc1 | . | 1.1 | 9.3 | . | 1.9
Cc1ccc(OCc2ccc(C(=O)Nc3nc4ccccc4n3Cc3ccccc3)o2)c([N+](=O)[O-])c1 | 0.4 | 2.2 | 10.2 | 6.8 | 42.5
COc1ccc(-c2nnc(-c3cc4ccccc4oc3=O)o2)cc1 | -0.2 | -0.9 | -1.4 | 5.3 | -6.4
CCCN1CCN(S(=O)(=O)c2ccc(OC)c(Br)c2)CC1 | -0.1 | 0.2 | 6.1 | 96.0* | -9.6
C=CCNC(=O)c1onc(CSc2ccc(OC)cc2)c1C(=O)O | -0.2 | -2.0 | -3.0 | -11.1 | -10.5
Cc1cccc(N2CCN(C(=O)CCCn3c(=S)[nH]c4cc5c(cc4c3=O)OCO5)CC2)c1C | -0.4 | 3.1 | 9.1 | 64.0* | 57.3*
Cc1ccc(S(=O)(=O)N2CCN(c3ccc4nnc(-c5ccccc5)n4n3)CC2)cc1 | -0.1 | . | . | 74.9* | .
COc1ccc(CC(=O)N/N=C(\C)CC(=O)Nc2ccc(N(C)C)cc2)cc1OC | . | -11.1 | 11.8 | . | 2.2
Cc1ccc(/C=C2\SC(=S)N(CCC(=O)NNS(=O)(=O)c3ccc(C)cc3)C2=O)cc1 | -0.2 | 14.8 | 64.1* | 2.3 | 10.3
O=C(O)Cn1c2c(c3ccccc31)CSc1ccc(Cl)cc1-2 | . | 192.2 | 269.1* | . | -5.6
CCCn1c(O)c(C=Nc2ccccc2)sc1=S | -0.1 | 26.2 | 15.1 | -3.4 | 15.4
CCOc1ccc(C(C(=O)NC2CCCC2)N(Cc2ccccc2)C(=O)c2nsc(Cl)c2Cl)cc1 (centres undefined) | -0.2 | -26.7 | -33.3 | 26.7 | 43.2
COc1cc2cc(CN(CCc3ccccc3C)C(=S)NCCCN(C)C)c(=O)[nH]c2cc1OC | -0.3 | 3.3 | 4.8 | 78.1* | 12.8
Cc1nc(N)sc1C(=O)N/N=C/c1ccc([N+](=O)[O-])cc1 | . | 6.0 | 26.8 | . | -17.0
CS(=O)(=O)N(CC(=O)N1CCN(Cc2ccc3c(c2)OCO3)CC1)Cc1ccc(Cl)cc1 | -0.4 | -8.3 | 2.6 | 98.4* | 1.7
CC(C)(Oc1ccc(Cl)cc1)C(=O)N1CCN(c2ccccn2)CC1 | 0.3 | 9.3 | -11.9 | 62.2* | 26.6
Cc1ccc(OCC(=O)N2CCN(C(=O)CCC3CCCC3)CC2)cc1 | 0.0 | 0.6 | 8.4 | -1.2 | 2.8
COc1cc(/C=C2\SC(=S)NC2=O)ccc1OS(=O)(=O)c1ccccc1 | -0.1 | -1.6 | -2.1 | 62.8* | -23.3
COc1cc(NC(=S)NC(=O)c2ccccc2F)ccc1NC(=O)c1cccs1 | 0.1 | -4.3 | 14.0 | -7.6 | -1.4
Cc1nn(Cc2ccc(F)cc2)c(Cl)c1/C=N/NC(=O)c1cccnc1 | 0.0 | . | . | 39.7 | 2.6
SMILES | Hsp70 act | HSF1 inh | HSF1 activator | Lmaj promast | T cruzi repl
CN(C)c1ccc(CC(=O)c2nc3ccccc3s2)cc1 | 0.1 | 28.0 | 55.7* | 5.5 | -5.6
CCOC(=O)Cn1c(=NC(=O)C2COc3ccccc3O2)sc2cc(S(N)(=O)=O)ccc21 (centres undefined) | -0.2 | 4.9 | 0.9 | -1.1 | 12.5
Cc1ccc(Cl)c(OCC(=O)OCC(=O)NC2CCCc3ccccc32)c1 (centres undefined) | -0.1 | -2.6 | -6.6 | -7.0 | -10.5
O=S(=O)(NCC(c1cccnc1)N1CCN(c2ccccc2)CC1)c1cc(F)ccc1F (centres undefined) | 0.1 | . | . | 96.8* | 76.0*
Cc1ccc(/C=C/C(=O)c2ccc(O)cc2)cc1 | . | 20.3 | 27.5 | . | -8.7
O=C(NC(c1ccccc1)c1c(O)ccc2ccccc12)c1ccccc1Cl (centres undefined) | -0.4 | 0.7 | 30.6 | 99.7* | -7.2
CCOc1ccc(S(=O)(=O)NCCCN2CCOCC2)c2ccccc12 | 0.2 | -1.0 | 1.3 | 85.3* | -1.8
Cc1c(Cl)cccc1NC(=S)N(Cc1cccnc1)Cc1ccccc1Cl | -0.4 | 7.5 | 5.3 | 94.7* | 75.3*
Cc1cc2c3ccccc3ncn2n1 | . | -5.1 | 7.0 | . | -5.0
Cc1ccc(S(=O)(=O)/N=C2\SC(CC(=O)Nc3ccc(F)cc3)C(=O)N2c2ccccc2)cc1 (centres undefined) | -0.2 | 0.4 | 12.6 | 63.4* | -9.9
O=S(=O)(N/N=C\c1ccccc1O)c1ccc(Cl)cc1 | . | 4.7 | 1.9 | . | -3.5
O=C(/C=C/c1nc2ccccc2s1)N1CCCCCC1 | -0.2 | 32.3 | 75.0* | 5.0 | 8.9
Cc1ccc2nc(Cl)c(C3CC(c4cccs4)=NN3S(C)(=O)=O)cc2c1 (centres undefined) | -0.4 | -3.8 | -18.9 | 84.4* | 7.5
Cc1c(N=Cc2ccc(Br)s2)cccc1[N+](=O)[O-] | -0.2 | -6.8 | 3.2 | -2.7 | -7.4
O=C(/C=C/c1ccc(Cl)c([N+](=O)[O-])c1)Nc1ccc(N2CCCC2)cc1 | -0.3 | -1.4 | 10.0 | 66.8* | 9.6
Cc1cccc(NC(=O)CSc2nsc(SCC(=O)Nc3cccc(C)c3)c2C#N)c1 | -0.5 | 20.2 | 41.3 | 68.9* | 9.1
COc1cccc(/C=N/NC(=S)NCCc2ccccc2)c1OC | . | -2.2 | -3.1 | . | -6.6
CC(=O)c1ccc(Nc2cc(C)nc3c(C)cc(C)cc23)cc1 | -0.2 | 1.6 | -11.3 | 100.2* | 21.4
NC(=NC(=O)c1ccccc1)N1N=CCC1c1ccccc1 (centres undefined) | -0.2 | 9.2 | 4.7 | 7.0 | 3.9
Cc1ccccc1-n1c(SCc2csc(Nc3ccccc3)n2)nnc1-c1cccnc1 | -0.4 | -7.9 | 0.6 | 64.7* | 0.3
CCCOc1ccc(N2C(=O)CC(SC(=N)N3N=C(c4ccccc4)CC3c3ccccc3)C2=O)cc1 (centres undefined) | -0.1 | 10.5 | 38.3 | 98.4* | 68.1*
COc1ccc(-n2c(C)c(C)c3c(N)ncnc32)cc1 | . | -57.3* | -68.6 | . | -17.5
CN1CCN(CCCNC(=O)c2ccc(Cn3c(=S)[nH]c4ccc(Br)cc4c3=O)cc2)CC1 | -0.1 | -0.9 | 1.8 | -7.5 | 2.1
CCc1cc(SC#N)cc(CC)c1NC(=O)CCl | 0.3 | 15.5 | 29.7 | 20.0 | 2.1
O=C(NNC(=S)NC(=O)c1ccc(Br)cc1)c1cccc([N+](=O)[O-])c1 | . | -6.9 | -0.9 | . | -21.3
O=C(c1ccc(Oc2ccc(C(F)(F)F)cc2[N+](=O)[O-])cc1)N1CCOCC1 | -0.3 | -3.0 | 3.4 | 55.3* | 6.2
COc1ccc(N2CCN(S(=O)(=O)c3cc4c(cc3C)N(C(C)=O)CCO4)CC2)cc1 | . | -58.1* | -66.7 | . | 4.9
